ChEMBL document CHEMBL1136257, “New highly active taxoids from 9beta-dihydrobaccatin-9,10-acetals. Part 3” (Bioorg Med Chem Lett, 2003)
Converted amounts (≈) assume the structure as drawn.

What was measured:
[1] = Solubility of compound in JP1 at pH 1.2 using UV assay; assay type: physicochemical; conditions: JP1, pH 1.2
[2] = Solubility in water using UV assay; assay type: physicochemical
[3] = Solubility of compound in JP2 at pH 6.8 using UV assay; assay type: physicochemical; conditions: JP2, pH 6.8
P388 = experiment: Cytotoxic activity against mouse leukemia P388 cell line; assay type: functional
Summary of the method: (§1)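 Growth inhibition (IC50) of mouse leukemia P388 and human lung cancer PC-6 and PC-12 cells after 72 h continuous exposure to compound; IC50 taken as the concentration giving 50% growth inhibition.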

PC-6 = experiment: Cytotoxic activity against human lung cancer PC-6 cell line; assay type: functional; summary of the method: as §1
PC-12 = experiment: Cytotoxic activity against human lung cancer PC-12 cell line
Mus musculus [4] = experiment: Mean tumor weight was determined in mice inoculated with B16 melanoma BL6 cells sc at a dose 8 mg/kg iv [IR (%) = (1-TWt/TWc)*100]; assay type: functional
Summary of the method: (§2)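 C57BL/6 mice (six per group) received subcutaneous B16 melanoma BL6 cells on day 0 and a single iv or oral dose on day 4. Tumors were excised and weighed on day 15. Inhibition rate IR (%) = (1 − mean treated tumor weight/mean control tumor weight) × 100.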

Mus musculus [5] = experiment: Maximum rate of body weight loss was determined in mice inoculated with B16 melanoma BL6 cells sc at a dose 18 mg/kg by intravenous administration; assay type: functional
Summary of the method: (§3)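 On day 0, B16 melanoma BL6 cells (cultured line) were implanted subcutaneously into C57BL/6 mice, six per group. A single iv or oral dose was given on day 4, and body weight was followed. BWLmax (%) is the maximum rate of body weight loss; a value below 0 means no loss.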

Mus musculus [6] = experiment: Mortality was determined in mice inoculated with B16 melanoma BL6 cells sc at a dose 12 mg/kg by intravenous administration; 0/6; assay type: functional
Mus musculus [7] = experiment: Maximum rate of body weight loss was determined in mice inoculated with B16 melanoma BL6 cells sc at a dose 40.5 mg/kg by peroral administration; assay type: functional; conditions: route oral; summary of the method: as §3
Mus musculus [8] = experiment: Mean tumor weight was determined in mice inoculated with B16 melanoma BL6 cells sc at a dose 40.5 mg/kg po [IR (%) = (1-TWt/TWc)*100]; assay type: functional; summary of the method: as §2
Mus musculus [9] = experiment: Maximum rate of body weight loss was determined in mice inoculated with B16 melanoma BL6 cells sc at a dose 18 mg/kg by peroral administration; assay type: functional; conditions: route oral; summary of the method: as §3
Mus musculus [10] = experiment: Mean tumor weight was determined in mice inoculated with B16 melanoma BL6 cells sc at a dose 12 mg/kg po [IR (%) = (1-TWt/TWc)*100]; assay type: functional; summary of the method: as §2
Mus musculus [11] = experiment: Mean tumor weight was determined in mice inoculated with B16 melanoma BL6 cells sc at a dose 27 mg/kg iv [IR (%) = (1-TWt/TWc)*100]; assay type: functional; summary of the method: as §2
Mus musculus [12] = experiment: Mortality was determined in mice inoculated with B16 melanoma BL6 cells sc at a dose 18 mg/kg by intravenous administration; 0/6; assay type: functional
Mus musculus [13] = experiment: Mean tumor weight was determined in mice inoculated with B16 melanoma BL6 cells sc at a dose 12 mg/kg iv [IR (%) = (1-TWt/TWc)*100]; assay type: functional; summary of the method: as §2
Mus musculus [14] = experiment: Mean tumor weight was determined in mice inoculated with B16 melanoma BL6 cells sc at a dose 27 mg/kg po [IR (%) = (1-TWt/TWc)*100]; assay type: functional; summary of the method: as §2
Mus musculus [15] = experiment: Mortality was determined in mice inoculated with B16 melanoma BL6 cells sc at a dose 18 mg/kg by peroral administration; 0/6; assay type: functional; conditions: route oral
Mus musculus [16] = experiment: Mortality was determined in mice inoculated with B16 melanoma BL6 cells sc at a dose 40.5 mg/kg by peroral administration; 0/6; assay type: functional; conditions: route oral
Mus musculus [17] = experiment: Mortality was determined in mice inoculated with B16 melanoma BL6 cells sc at a dose 27 mg/kg by peroral administration; 0/6; assay type: functional; conditions: route oral
Mus musculus [18] = experiment: Mortality was determined in mice inoculated with B16 melanoma BL6 cells sc at a dose 27 mg/kg by intravenous administration; 0/6; assay type: functional
Mus musculus [19] = experiment: Maximum rate of body weight loss was determined in mice inoculated with B16 melanoma BL6 cells sc at a dose 12 mg/kg by intravenous administration; assay type: functional; summary of the method: as §3
Mus musculus [20] = experiment: Mortality was determined in mice inoculated with B16 melanoma BL6 cells sc at a dose 8 mg/kg by intravenous administration; 0/6; assay type: functional
Mus musculus [21] = experiment: Maximum rate of body weight loss was determined in mice inoculated with B16 melanoma BL6 cells sc at a dose 12 mg/kg by peroral administration; assay type: functional; conditions: route oral; summary of the method: as §3
Mus musculus [22] = experiment: Maximum rate of body weight loss was determined in mice inoculated with B16 melanoma BL6 cells sc at a dose 27 mg/kg by intravenous administration; assay type: functional; summary of the method: as §3
Mus musculus [23] = experiment: Mortality was determined in mice inoculated with B16 melanoma BL6 cells sc at a dose 12 mg/kg by peroral administration; 0/6; assay type: functional; conditions: route oral
Mus musculus [24] = experiment: Mean tumor weight was determined in mice inoculated with B16 melanoma BL6 cells sc at a dose 18 mg/kg po [IR (%) = (1-TWt/TWc)*100]; assay type: functional; summary of the method: as §2
Mus musculus [25] = experiment: Mean tumor weight was determined in mice inoculated with B16 melanoma BL6 cells sc at a dose 18 mg/kg iv [IR (%) = (1-TWt/TWc)*100]; assay type: functional; summary of the method: as §2
Mus musculus [26] = experiment: Maximum rate of body weight loss was determined in mice inoculated with B16 melanoma BL6 cells sc at a dose 8 mg/kg by intravenous administration; assay type: functional; summary of the method: as §3
Mus musculus [27] = experiment: Maximum rate of body weight loss was determined in mice inoculated with B16 melanoma BL6 cells sc at a dose 27 mg/kg by peroral administration; assay type: functional; conditions: route oral; summary of the method: as §3
Mus musculus [28] = experiment: Mortality rate in mice inoculated with B16 melanoma BL6 cells sc at a dose 8 mg/kg by peroral administration; 0/6; assay type: functional; conditions: route oral
Mus musculus [29] = experiment: Maximum rate of body weight loss was determined in mice inoculated with B16 melanoma BL6 cells sc at a dose 8 mg/kg by peroral administration; assay type: functional; conditions: route oral; summary of the method: as §3
Mus musculus [30] = experiment: Mortality was determined in mice inoculated with B16 melanoma BL6 cells sc at a dose 18 mg/kg by peroral administration; 2/6; assay type: functional; conditions: route oral
Mus musculus [31] = experiment: Mean tumor weight was determined in mice inoculated with B16 melanoma BL6 cells sc at a dose 8 mg/kg po [IR (%) = (1-TWt/TWc)*100]; assay type: functional; summary of the method: as §2
Mus musculus [32] = experiment: Mortality rate in mice inoculated with B16 melanoma BL6 cells sc at a dose 18 mg/kg by intravenous administration; 0/6; assay type: functional
Mus musculus [33] = experiment: Mortality rate in mice inoculated with B16 melanoma BL6 cells sc at a dose 12 mg/kg by intravenous administration; 0/6; assay type: functional

Structure (SMILES)	solubility [1] [µg/mL]	solubility [2] [µg/mL]	solubility [3] [µg/mL]	GI50 (P388) [ng/mL]	GI50 (PC-6) [ng/mL]	GI50 (PC-12) [ng/mL]	BWLmax (Mus musculus [9]) [%]	IR (Mus musculus [10]) [%]	IR (Mus musculus [13]) [%]	BWLmax (Mus musculus [19]) [%]	BWLmax (Mus musculus [21]) [%]	Mortality (Mus musculus [23])	IR (Mus musculus [24]) [%]	further results
CC(=O)O[C@@]12CO[C@@H]1CC[C@@]1(C)[C@@H]3O[C@H](CN4CCOCC4)O[C@@H]3C3=C(C)[C@@H](OC(=O)[C@](C)(O)[C@@H](NC(=O)OC(C)(C)C)c4ccccc4)C[C@@](O)([C@@H](OC(=O)c4ccccc4)[C@@H]12)C3(C)C	350 (≈ 381 µM)	< 4	< 4	0.02 (≈ 2.18e-05 µM)	0.47 (≈ 0.000511 µM)	0.07 (≈ 7.62e-05 µM)								
CC(=O)O[C@@]12CO[C@@H]1CC[C@@]1(C)[C@@H]3O[C@H](CN4CCOCC4)O[C@@H]3C3=C(C)[C@@H](OC(=O)[C@](C)(O)[C@@H](NC(=O)c4ccccc4)c4ccccn4)C[C@@](O)([C@@H](OC(=O)c4ccccc4)[C@@H]12)C3(C)C	> 1800	< 4	< 4	0.19 (≈ 0.000206 µM)	0.45 (≈ 0.000487 µM)	0.57 (≈ 0.000617 µM)	<0	23.4	75.4	<0	<0	0	59.7	IR (Mus musculus [4]): 61.3%; BWLmax (Mus musculus [5]): <0%; Mortality (Mus musculus [6]): 0; BWLmax (Mus musculus [7]): 4.1%; IR (Mus musculus [8]): 96.9%; IR (Mus musculus [11]): 95.8%; Mortality (Mus musculus [12]): 0; IR (Mus musculus [14]): 91.3%; Mortality (Mus musculus [15]): 0; Mortality (Mus musculus [16]): 0; Mortality (Mus musculus [17]): 0; Mortality (Mus musculus [18]): 0; Mortality (Mus musculus [20]): 0; BWLmax (Mus musculus [22]): 2.4%; IR (Mus musculus [25]): 89.8%; BWLmax (Mus musculus [26]): <0%; BWLmax (Mus musculus [27]): <0%
CC(=O)O[C@@]12CO[C@@H]1CC[C@@]1(C)[C@@H]3O[C@H](CN4CCOCC4)O[C@@H]3C3=C(C)[C@@H](OC(=O)[C@](C)(O)[C@@H](NC(=O)OC(C)(C)C)c4ccccn4)C[C@@](O)([C@@H](OC(=O)c4ccccc4)[C@@H]12)C3(C)C	1800 (≈ 1960 µM)	6 (≈ 6.52 µM)	5 (≈ 5.43 µM)	0.12 (≈ 0.00013 µM)	0.11 (≈ 0.00012 µM)	0.06 (≈ 6.52e-05 µM)	18.1	92.2	96.4	13.5	<0	0	98	Mortality (Mus musculus [28]): 0; BWLmax (Mus musculus [29]): <0%; Mortality (Mus musculus [30]): 2; IR (Mus musculus [31]): 42.2%; Mortality (Mus musculus [32]): 0; Mortality (Mus musculus [33]): 0
